Experiment [1] deals with T1, ATP phosphoribosyltransferase (Mycobacterium tuberculosis) (UniProt P9WMN1).
T1 sequence (whole entry): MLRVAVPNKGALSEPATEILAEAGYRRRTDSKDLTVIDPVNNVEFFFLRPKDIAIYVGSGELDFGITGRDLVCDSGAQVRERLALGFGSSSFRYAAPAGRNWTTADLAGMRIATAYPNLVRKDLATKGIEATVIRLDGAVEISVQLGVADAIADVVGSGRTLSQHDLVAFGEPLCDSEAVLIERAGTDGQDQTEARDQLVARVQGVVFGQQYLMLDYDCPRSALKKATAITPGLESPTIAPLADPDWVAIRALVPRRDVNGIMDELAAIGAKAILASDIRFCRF
Kind of experiment: Inhibition of Mycobacterium tuberculosis HisG assessed as phosphoribosyl ATP production at 10 uM by spectrophotometry.

Experiment [2] has as its target T2, ATP phosphoribosyltransferase (Mycobacterium tuberculosis, UniProt P9WMN1).
T2 sequence (P9WMN1 whole entry): T1 sequence (whole entry)
Briefly: Inhibition of Mycobacterium tuberculosis HisG assessed as phosphoribosyl ATP production by spectrophotometry.

Experiment [3] addresses T1, ATP phosphoribosyltransferase (Mycobacterium tuberculosis). Kind of experiment: Inhibition of Mycobacterium tuberculosis HisG assessed as phosphoribosyl ATP production at 1 uM by spectrophotometry.
Experiment [4] in a line: Inhibition of Escherichia coli HisG.
The subject of experiment [5] is Mycolicibacterium smegmatis. Briefly: Antimycobacterial activity against Mycobacterium smegmatis ATCC 700084 at 12 ug/mL. The experiment is classed as functional, organism-based. In a few lines: (§1)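 M. smegmatis ATCC 700084 pre-grown 2 days in 7H9 with 0.2% glucose and 0.05% Tween80, then plated on 7H10 agar (0.2% glycerol) containing compound at 1, 3, 6, 12 or 25 μg/ml. Plates were incubated 4 days at 37 °C and growth was judged by inspection. Controls were no-compound and DMSO plates, plus kanamycin 25 μg/ml.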

Experiment [6] relates to Mycolicibacterium smegmatis. Briefly: Antimycobacterial activity against Mycobacterium smegmatis ATCC 700084 at 25 ug/mL. The experiment is classed as functional. In a few lines:
as §1

Each structure is given as a SMILES string. Activity calls are given as the source filed them. The calls are words filed in the database; no cut-off is given here.

Broadly, the inhibition is the share of the control response that was lost under treatment. The term IC50 denotes the concentration that gives 50% inhibition. In general, Ki refers to the equilibrium dissociation constant of an inhibitor or competing ligand from its target. In the case of `O=C(CC(NC(=O)c1ccccc1)c1ccccc1)Nc1nc2ccc([N+](=O)[O-])cc2s1` (configuration not stated), the inhibition in experiment [1] came out at 71%. Moreover, in experiment [2], the IC50 is 6 µM and the inhibition constant (Ki) was found to be 2 µM. The inhibition in experiment [3] came to 35%.
On the same counts, the results for `O=C(CSc1nnc(-c2ccccc2)c(-c2ccccc2)n1)Cc1nccs1` are 76%, 4 µM, 2 µM and 40%.
As to `O=c1oc2ccccc2c(O)c1Cc1c(O)c2ccccc2oc1=O` [DICUMAROL], the inhibitory constant (Ki) in experiment [4] came to 50 µM.
The molecule `Oc1c(Cl)c(Cl)c(Cl)c(Cl)c1Cl` [PENTACHLOROPHENOL] returned a Ki in experiment [4] of 50 µM.
With `O=[N+]([O-])c1ccc(Nc2cc(Nc3cccc(O)c3)c3nonc3c2[N+](=O)[O-])c(O)c1`, the inhibition in experiment [1] came out at 46%. The IC50 in experiment [2] is 11.9 µM. In addition, the result in experiment [5] was Active. Further, in experiment [6], the inhibition at 25 µg/mL worked out at 100%.
As for `Nc1nc(SCc2ccccc2)c(N)c(SCc2ccccc2)n1`, in experiment [1], the inhibition worked out at 48%.
On the same count and under the same terms, the figure for `COc1cc(C2C(C(=O)c3ccc(Cl)cc3)=C(O)C(=O)N2Cc2cccnc2)cc(OC)c1OC` (configuration not stated) is 20%; for `CN(CC(=O)O)c1nc2cc([N+](=O)[O-])ccc2s1` it is 15%; for `Cc1cc(/N=N/c2ccc(S(=O)(=O)O)cc2)c(N)c(/N=N/c2ccc(S(=O)(=O)O)cc2)c1N` it is 45%.
For `O=[N+]([O-])c1ccc2c(/N=N/c3ccc4ccccc4c3O)c(O)cc(S(=O)(=O)O)c2c1`, the inhibition in experiment [1] was determined as 50%. In addition, the half-maximal inhibitory concentration (IC50) in experiment [2] is 10 µM.
Take `COc1ccc(COC(=O)C2=C(C)NC3=C(C(=O)CC(c4cccs4)C3)C2c2cccs2)cc1` (configuration not stated): the inhibition in experiment [1] is 50%. In addition, in experiment [2], the concentration for half-maximal inhibition (IC50) came to 10 µM.
On to `O=C(NNC(=O)c1cc([N+](=O)[O-])cc([N+](=O)[O-])c1Br)Nc1ccccc1`, for which the inhibition in experiment [1] was found to be 71%. Besides, the half-inhibitory concentration (IC50) in experiment [2] worked out at 5.5 µM.
On the same counts, the results for `CCOC(=O)C(=O)Nc1nc2ccc([N+](=O)[O-])cc2s1` are 39% and 13.9 µM.
As to `O=[N+]([O-])c1ccc(O)c([N+](=O)[O-])c1` [2,4-DINITROPHENOL], the inhibitory constant (Ki) in experiment [4] worked out at 50 µM.
